Compound activity as filed in PubChem BioAssay.
Most compounds without a hit are left out; they make up all but 3.4% or so of the library.
S100A4 inh HTS – blocks human S100A4 binding to myosin IIA peptide; P26447; S100A4/TAMRA-MyoIIA peptide fluorescence polarization; inhibition, % at 10.7 µM; 360,000 tested, 0.14% active; AID 652163;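 active = mean inhibition of at least 70% across replicates, with every replicate also reaching that level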
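Material: S100A4 monomer protein | Medium: HEPES pH 7.2 with CaCl2, KCl, NaCl, DTT, Triton | Reagent: Labelled myosin peptide probe, 5 nM | Doses: One dose per compound | Times: 5 min incubation before reading | Benchmarks: Neutral control DMSO, positive control TFP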
E-selectin induc – E-selectin induction on HUVECs. HUVEC E-selectin immunofluorescence imaging; normalized: neutral wells 0, TNF-alpha wells 100. P16581. 260,000 tested, 0.37% active. activation, % at 7.58 µM. AID 686992;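 active = mean E-selectin-positive cell signal at least 10% of the positive control, reached in at least 60% of replicates, without over 20% cell loss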
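Test system: HUVEC; input: 3,000 HUVEC/well; measured by: immunofluorescence imaging; read-out: % PE-positive cells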
MLL AF4-AF9 inh – MLL-AF4/AF9 protein interaction inhibition; AlphaScreen, biotin-AF4 peptide binding to FLAG-AF9; inhibition, % at 10 µM; 350,000 tested, 0.47% active;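 active = every replicate reaching a set inhibition limit, whatever the replicate mean, cut at about 25% in these data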;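 also: 0% = plate neutral control median and 100% = total signal loss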
SIRT5 inh – inhibitors of human sirtuin-5 desuccinylase | Q9NXA8 | Purified SirT5, succinyl-peptide AMC, trypsin-coupled fluorescence | inhibition, % at 15 µM | 330,000 tested, 1.1% active | AID 652115; in the data active = inhibition above about 15%
rRNA inh HTS – selective bacterial rRNA inhibition in E. coli; E. coli WT GFP vs humanized-ribosome RFP mutants, fluorescence, 24 h; active compounds read low; DMSO median 0, no signal -100; GFP signal change (wild-type ribosome), % (concentration not given with the values); 350,000 tested, 1.6% active; AID 720706;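 active = significant combined selectivity score with lowered wild-type GFP, culture density cut under 30%, mutant RFP and density less affected; inactive = any of these conditions unmet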
ERAP1 inh – blocks human ERAP1 aminopeptidase activity | Q9NZ08 | recombinant ERAP1, Leu-AMC fluorescence, 60 min | inhibition, % at 10.7 µM | 340,000 tested, 0.15% active;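 active = mean replicate inhibition of at least 30%, or all replicates individually reaching that 30% level; inactive = mean below 30% and not every replicate reaching it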;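 also: 0% = neutral control wells and 100% = L-leucinethiol positive control wells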
Starred values were filed as active, the others as inactive; · = not tested or not shown.

SMILES	S100A4 inh HTS	E-selectin induc	MLL AF4-AF9 inh	SIRT5 inh	rRNA inh HTS	ERAP1 inh
Cc1ccc(C)c(NC(=S)NCCSc2ccc(Cl)cc2)c1	·	0	·	·	·	·
COc1ccccc1C#Cc1ccc2c(c1)[C@@H]1[C@@H](CCN1C(=O)c1cccc(F)c1)[C@H](CO)N2	7	0	6	18*	-4	0
CCCNC(=O)[C@H]1[C@H](CO)[C@H]2Cn3c(ccc(-c4ccc(F)cc4)c3=O)[C@H]2N1CC1CC1	10	0	-1	16*	-3	0
N/C(=N\OC(=O)CC(c1ccccc1)c1ccccc1)c1cccnc1	2	·	0	2	-20*	5
CO[C@@H]1CN(C)C(=O)c2cc(NC(=O)C3CCCC3)ccc2OC[C@@H](C)N(CCC(F)(F)F)C[C@@H]1C	-4	0	-2	0	-6	3
Cc1noc(C)c1S(=O)(=O)Nc1cccc2c1O[C@@H](CN(C)Cc1ccc(-c3ccccc3)cc1)[C@@H](C)CN([C@H](C)CO)C2=O	·	0	·	·	-4	·
O=C(NCc1nc2ccccc2[nH]1)C1=C[C@@H](C2CC2)C[C@@H](OCc2ccc(CO)cc2)O1	14	0	-1	-3	-27*	1
CN(C)c1ccc2c(c1)[C@H]1C[C@H](CC(=O)NCc3ccc(Oc4ccccc4)cc3)O[C@H](CO)[C@H]1O2	-1	4	16	21*	-5	-1
C[C@H](CO)N1C[C@H](C)[C@@H](CN(C)Cc2ccc(Cl)c(Cl)c2)Oc2ccc(NC(=O)c3ccncc3)cc2CC1=O	7	-2	6	17*	-28	-1
O=c1cc(-c2ccccc2Cl)oc2cccc(O)c12	17	0	4	2	12	1
CO[C@@H]1CN(C)C(=O)c2cc(NS(=O)(=O)CC(F)(F)F)ccc2OC[C@H](C)N(Cc2cccnc2)C[C@H]1C	1	0	2	·	-2	0
COc1ccc(-c2ccc3c(c2)[C@@H]2[C@@H](CCN2S(=O)(=O)c2ccc(F)cc2)[C@H](CO)N3C)cc1	1	0	4	16*	1	3
CCOC(=O)C1CCN(c2ncnc3c(C)csc23)CC1	2	0	1	2	-25*	3
COC(=O)C1=C(C)N(Cc2ccccc2C(F)(F)F)C(=NCc2ccc3c(c2)OCO3)NC1c1ccc(C(F)(F)F)cc1 (centres undefined)	4	0	·	0	3	2
CCOc1ccc(/C=C2\SC(=S)N(NS(=O)(=O)c3ccccc3)C2=O)cc1OC	5	2	1	3	-15	·
COc1ccc2c3c(n(C)c2c1)[C@H](CO)NCC31CCN(S(=O)(=O)c2ccc(C)cc2)CC1	·	-1	3	·	-37	·
COc1cc(N2C(=O)C=CC2=O)ccc1N1C(=O)C=CC1=O	4	·	-5	·	1	48*
C[C@@H]1CN([C@H](C)CO)C(=O)c2cccc(NC(=O)C3CCCCC3)c2O[C@@H]1CN(C)CC1CC1	-11	0	-2	21*	2	0
CC(C)C(=O)Nc1ccc2c(c1)C(=O)N(C)[C@@H]1CC[C@H](CC(=O)NCc3ccc(F)cc3)O[C@H]1CO2	-3	0	-2	2	1	7
O=C(c1cnc(Cc2c[nH]c3ccccc23)c(I)c1)N1CCOCC1	2	-2	8	1	8	·
C[C@@H]1CCCCO[C@@H](CN(C)C(=O)Nc2ccc(C(F)(F)F)cc2)[C@@H](C)CN([C@H](C)CO)C(=O)c2cc(NC(=O)C3CCCCC3)ccc2O1	-14	0	-1	0	3	2
C[C@@H]1CN([C@H](C)CO)S(=O)(=O)c2ccc(C3=CCCC3)cc2O[C@@H]1CN(C)Cc1cccc(C(=O)O)c1	-14	0	3	7	3	-2
COc1ccccc1Cc1c(-c2ccc(F)cc2)nc2c(C)cc(Br)cn12	-11	4	-1	-2	-32*	·
COc1ccc(NC(C)C(=O)Nc2cc(C(F)(F)F)ccc2N2CCOCC2)c(OC)c1 (centres undefined)	13	0	26*	-6	-7	-1
C[C@@H]1CN([C@H](C)CO)S(=O)(=O)c2ccc(-c3ccncc3)cc2O[C@H]1CN(C)Cc1ccc(Oc2ccccc2)cc1	-20	131*	-27	1	-1	1
SMILES	S100A4 inh HTS	E-selectin induc	MLL AF4-AF9 inh	SIRT5 inh	rRNA inh HTS	ERAP1 inh
C[C@H](CO)N1C[C@H](C)[C@H](CN(C)Cc2ccc(C(=O)O)cc2)Oc2ccc(NC(=O)C3CCCCC3)cc2CC1=O	70	0	-3	-1	2	-1
CCOc1ccc(NCC(=O)c2ccc(C)cc2)cc1	-2	0	1	0	-33*	-2
Cc1cc(O)c2c(c1)C(=O)c1cccc(O)c1C2=O	7	·	5	·	·	-2
Cc1ccc(S(=O)(=O)N[C@H]2C=C[C@@H](CC(=O)NC3CCCCC3)O[C@@H]2CO)cc1	95*	0	-1	4	-6	-3
O=c1cc(C(F)(F)F)[nH]c2ccc(C(F)(F)F)cc12	-9	0	·	-5	-50*	5
COc1ccc2c3c(n(C)c2c1)[C@H](CO)N(Cc1ccccc1Cl)CC31CCN(C(=O)CN(C)C)CC1	8	0	15	1	1	-4
O=C(Nc1ccc(Cl)c(Cl)c1)N[C@H]1CC[C@H](CCn2cc(C3CCCC3)nn2)O[C@@H]1CO	0	0	·	-5	-43	·
Cc1nc2c(C)cccn2c1/C(O)=C1\C(=O)C(=O)N(CCN(C)C)C1c1cccs1 (centres undefined)	2	7	2	0	-26*	·
COc1ccc(CCN2C(=O)c3ccccc3C2c2nnnn2Cc2ccccc2)cc1OC (centres undefined)	-2	2	-1	-5	-21*	·
C#CCOCCOCCOCCNc1nc(N2CCN(C(=O)[C@H](CCCCN)n3cc(CN)nn3)CC2)nc(N2CCN(C(=O)[C@H](CCCCN)n3cc([C@@H](N)[C@H](C)CC)nn3)CC2)n1	-8	·	64*	·	10	-4
O=C(Nc1cc(F)ccc1F)N[C@@H]1C=C[C@@H](CC(=O)N2CCc3ccccc3C2)O[C@H]1CO	3	0	1	8	-17	-6
CCOC(=O)Cc1csc(NC(=O)Cc2ccc(Br)cc2)n1	-3	-1	-6	-1	-25	-1
C[C@@H]1CN([C@@H](C)CO)C(=O)c2cc(-c3ccncc3)cnc2O[C@H]1CN(C)C(=O)C1CCC1	·	0	·	·	1	·
